Experimental findings from ChEMBL document CHEMBL4680156, “Discovery of novel pyrido-pyrrolidine hybrid compounds as alpha-glucosidase inhibitors and alternative agent for control of type 1 diabetes” (Eur J Med Chem, 2020) are described below.

Activity calls are given as the source filed them. The calls are words filed in the database; no cut-off is given here.

Series [1] can be described thus: Toxicity in STZ-treated diabetic Sprague-Dawley rat model assessed as decrease in body weight at 60 mg/kg, po administered once daily for 28 days. In kind it is organism-based. The settings on record: in vivo, 672 h, time 28 day. Summed up: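 Male Sprague-Dawley rats (250–320 g, 8–10 weeks) were made diabetic with a single STZ dose (70 mg/kg ip in 0.1 mmol/L citrate buffer, pH 4.5). Random glucose above 125 mg/dl defined diabetes. Dosing was 60 mg/kg in 0.5% saline by gastric gavage once daily for 4 weeks, n=6 per group, with vehicle controls. Body weight was recorded before and after treatment; mean ± SD, 2-way ANOVA.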

For series [2], the system named is Rattus norvegicus. Description: Decrease in post prandial glucose level in type 1 diabetic Sprague-Dawley rat model at 60 mg/kg, po administered once daily for 28 days. The settings on record: time 28.0 day.
Series [3] relates to Rattus norvegicus. The series can be described thus: Antidiabetic activity against STZ-induced type 1 diabetic Sprague-Dawley rat model assessed as decrease in fasting blood glucose level at 60 mg/kg, po administered once daily for 28 days. The settings on record: time 28.0 day. Format: functional, organism-based. An outline of the steps: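 Male Sprague-Dawley rats (250–320 g, 8–10 weeks) were given STZ 70 mg/kg ip once in 0.1 mmol/L citrate buffer, pH 4.5. Rats with random glucose >125 mg/dl at 4 days were counted diabetic. Dosing was 60 mg/kg in 0.5% saline by gavage once daily for 4 weeks, n=6 per group. After a 6 h fast, tail blood glucose was read by glucometer. Data are mean ± SD; 2-way ANOVA.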

Series [4] is described as follows: Inhibition of Saccharomyces cerevisiae alpha-glucosidase using PNPG as substrate incubated for 10 mins by spectrophotometric method.
Series [5] in a line: Non-competitive inhibition of rat intestinal alpha-glucosidase. Format: tissue-based, Intestine.
Another series addresses T1, Alpha-mannosidase (Canavalia ensiformis, UniProt C0HJB3).
T1 sequence (C0HJB3 whole entry): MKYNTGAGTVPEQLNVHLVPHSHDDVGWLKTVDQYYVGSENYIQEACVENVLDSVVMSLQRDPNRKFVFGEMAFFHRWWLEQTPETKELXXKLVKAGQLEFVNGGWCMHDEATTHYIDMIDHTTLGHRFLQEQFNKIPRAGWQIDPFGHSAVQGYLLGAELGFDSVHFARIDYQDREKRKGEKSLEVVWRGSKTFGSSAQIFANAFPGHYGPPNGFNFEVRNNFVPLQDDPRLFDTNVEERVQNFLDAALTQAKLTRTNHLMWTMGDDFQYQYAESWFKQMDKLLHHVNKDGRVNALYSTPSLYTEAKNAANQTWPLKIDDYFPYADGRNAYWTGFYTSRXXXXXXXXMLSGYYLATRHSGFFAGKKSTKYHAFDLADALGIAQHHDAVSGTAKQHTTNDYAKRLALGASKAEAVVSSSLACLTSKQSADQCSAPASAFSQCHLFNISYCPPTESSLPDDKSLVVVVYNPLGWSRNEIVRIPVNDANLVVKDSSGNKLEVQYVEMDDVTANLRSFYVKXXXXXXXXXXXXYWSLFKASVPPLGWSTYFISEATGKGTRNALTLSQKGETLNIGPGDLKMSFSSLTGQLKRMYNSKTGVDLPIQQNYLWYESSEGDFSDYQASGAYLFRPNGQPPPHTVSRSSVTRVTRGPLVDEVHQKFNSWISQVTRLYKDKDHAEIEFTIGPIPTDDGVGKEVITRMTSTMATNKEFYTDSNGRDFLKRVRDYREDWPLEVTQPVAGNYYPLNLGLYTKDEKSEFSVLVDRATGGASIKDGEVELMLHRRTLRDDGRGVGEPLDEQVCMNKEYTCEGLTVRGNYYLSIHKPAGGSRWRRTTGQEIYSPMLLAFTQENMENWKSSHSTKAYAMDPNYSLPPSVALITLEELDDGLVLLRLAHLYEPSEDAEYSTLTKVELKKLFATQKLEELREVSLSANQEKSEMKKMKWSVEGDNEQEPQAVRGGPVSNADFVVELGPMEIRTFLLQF
Description: Inhibition of jack bean alpha-mannosidase using […] as substrate incubated for 10 mins by spectrophotometric method.

Series [6] concerns the target T2, Tissue alpha-L-fucosidase (Bos taurus, UniProt Q2KIM0).
T2 sequence (Q2KIM0 whole entry): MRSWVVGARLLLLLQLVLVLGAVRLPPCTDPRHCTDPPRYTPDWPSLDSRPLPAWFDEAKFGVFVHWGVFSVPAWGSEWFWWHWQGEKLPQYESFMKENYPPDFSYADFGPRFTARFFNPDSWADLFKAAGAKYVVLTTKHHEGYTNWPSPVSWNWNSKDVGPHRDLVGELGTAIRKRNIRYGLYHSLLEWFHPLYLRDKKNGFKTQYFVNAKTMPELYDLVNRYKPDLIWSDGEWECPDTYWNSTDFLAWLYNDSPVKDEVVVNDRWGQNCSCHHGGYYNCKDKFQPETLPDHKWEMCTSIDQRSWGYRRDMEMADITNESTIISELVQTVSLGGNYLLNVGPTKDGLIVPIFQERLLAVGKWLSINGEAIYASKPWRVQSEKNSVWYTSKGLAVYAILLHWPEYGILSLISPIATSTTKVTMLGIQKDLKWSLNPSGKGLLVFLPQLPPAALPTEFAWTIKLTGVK
The series can be described thus: Inhibition of bovine kidney alpha-fucosidase using […] as substrate incubated for 10 mins by spectrophotometric method.

A short description of series [7]: Inhibition of Saccharomyces cerevisiae alpha-glucosidase assessed as reduction in p-nitrophenol liberation using PNPG as substrate preincubated with substrate for 5 mins followed by incubation with enzyme for 5 mins.
Series [8] in a line: Inhibition of Saccharomyces cerevisiae alpha-glucosidase assessed as reduction in p-nitrophenol release using p-nitrophenyl glycoside as substrate by spectrophotometric analysis.
Series [9] is described as follows: Inhibition of Wistar rat intestinal maltase assessed as reduction in released D-glucose level using maltose as substrate by colorimetric assay. In kind it is tissue-based, Intestine.
The target of series [10] is T3, Alpha-mannosidase (Canavalia ensiformis) (UniProt C0HJB3).
T3 sequence (whole entry): T1 sequence (C0HJB3 whole entry)
The series can be described thus: Inhibition of jack bean alpha-mannosidase at 1 mM using […] as substrate incubated for 10 mins by spectrophotometric method.

A short description of series [11]: Inhibition of Saccharomyces cerevisiae alpha-glucosidase using pNPG as substrate preincubated for 15 mins followed by substrate addition and measured after 30 mins by spectrophotometric analysis.
Series [12] can be described thus: Inhibition of rice alpha-glucosidase. On the set-up: species or system Oryza sativa.
Series [13] is described as follows: Inhibition of fungi maltase. Summed up: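 Yeast α-glucosidase, 0.1 IU per well, was added to 2 mM 4-nitrophenyl α-D-glucopyranoside in 10 mM potassium phosphate pH 7.2, with compound from DMSO at 2–10 μM. Plates ran 10 min at 37 °C and were read at 430 nm. Inhibition was calculated against a buffer control, and IC50 came from three independent assays run in triplicate.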

As usually defined, the inhibition is the percentage by which the read-out fell short of the control. For orientation: IC50 means the concentration needed to halve the response being measured. As for `C[C@H]1O[C@H](O[C@H]2[C@H](O)[C@@H](O)[C@@H](O[C@H]3[C@H](O)[C@@H](O)C(O)O[C@@H]3CO)O[C@@H]2CO)[C@H](O)[C@@H](O)[C@@H]1N[C@H]1C=C(CO)[C@@H](O)[C@H](O)[C@H]1O` (some centres undefined) [ACARBOSE], the Activity entry in series [1] was “Non-Toxic”. For the same compound, the inhibition entry with Rattus norvegicus [2] is “inactive”. Further, the result in the series with Rattus norvegicus [3] was Active. The compound also gave an IC50 in series [4] of 2.1 µM.

A word on the Ki: it is the dissociation constant of the complex between target and ligand, obtained from inhibition or displacement. A low value points to higher affinity. In series [5], `CCC/C=C1/OC(=O)c2ccccc21` [(E)-BUTYLIDENEPHTHALIDE] registered an inhibition constant (Ki) of 4.86 µM. Also, the IC50 at Alpha-mannosidase turned out to be 41 µM; in series [4] it was 7.15 µM; in series [6], 82 µM.

For `O=c1c(-c2ccc(O)cc2)coc2cc(O)cc(O)c12` [GENISTEIN], the IC50 was 49 µM at Alpha-mannosidase, 7 µM in series [7], 81 µM in [4] and 54 µM in [6].

For `OC[C@H]1NC[C@@H](O)[C@@H]1O`, the results for the IC50 in series [8], in series [9] and in [4] were 0.15 µM, 5.8 µM and 58 µM, respectively. This compound also gave an inhibition in series [10] of less than 50%.

For the compound `CCCCCCCCn1cnc2cc(N)c(-c3ccccc3O)cc21`, the IC50 amounted to 0.16 µM in series [11] and 5.03 µM in series [4]. This compound also displayed an inhibition in series [10] of less than 50%.

Consider `OC[C@@H]1[C@@H](O)[C@H](O)[C@H]2[C@H](O)[C@@H](O)CN21` [CASUARINE], for which the IC50 in series [12] amounted to 1.2 µM; against Alpha-mannosidase it was 51 µM; in series [13], 0.7 µM; in [4], 41.1 µM; in series [6], 82 µM.
